The values below come from ChEMBL document CHEMBL1122268, “Mechanism of action of 2',5-difluoro-1-arabinosyluracil” (J Med Chem, 1983).

pEC50, pKi: −log10 of the molar value.

In assay [1] the target is Lacticaseibacillus casei. In words: Inhibition of dTMP synthetase in the absence of CH2-H4 folate Lactobacillus casei. Format: functional.
For assay [2], the system named is P815. The experiment in a line: The growth inhibition of P815 cell line. The following applies: Mus musculus. The format is functional, cell-based.
The subject of assay [3] is L5178Y. In words: The growth inhibition of L5178Y cell line. The format is functional, cell-based. Particulars: Mus musculus.
For assay [4], the system named is S49. In words: Reduction of deoxy-Thymidinetriphosphate pool after 1 hour incubation in S-49 cells(2 X 10e 5) at a concentration of 16.5 uM. Format: functional, Mus musculus. Summed up:
(§1)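 Mouse lymphoma S-49 suspension cultures at 2 × 10^5 cells/mL in DMEM with 10% heat-inactivated horse serum, 37 °C, exposed to 16.5 μM drug; dATP, dCTP, dGTP, dTTP pool sizes measured at 1 h (dTTP also 4 h), expressed as percent of original value.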

For assay [5], the system named is S49. In words: Reduction of deoxy-[…] pool after 1 hour incubation in S-49 cells(2 X 10e 5) at a concentration of 16.5 uM. Format: functional, Mus musculus. In short, it runs like this: as §1
Assay [6] has as its system S49. In words: The growth inhibition of S-49 mouse lymphoma cells. Format: functional, cell-based. Summed up: (§2)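 S-49 or thymidine kinase-deficient S-49/TK⁻ cells in 1 mL DMEM with 10% heat-inactivated horse serum plus inhibitor, 37 °C, 10% CO2, 72 h; cell density counted daily by Coulter counter; EC50 = concentration halving growth rate relative to untreated controls.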

In assay [7] the test system is S49. The experiment in a line: The growth inhibition of thymidine kinase deficient S-49 cells. Format: functional, cell-based. Particulars: Mus musculus. Summed up:
as §2

Assay [8] deals with S49. The experiment in a line: Reduction of deoxy-Adenosinetriphosphate pool after 1 hour incubation in S-49 cells(2 X 10e 5) at a concentration of 16.5 uM. Format: functional, Mus musculus. In short, it runs like this:
as §1

Assay [9] has as its system S49. The experiment in a line: Reduction of deoxy-Cytidinetriphosphate pool after 1 hour incubation in S-49 cells(2 X 10e 5) at a concentration of 16.5 uM. Format: functional, Mus musculus. Summed up:
as §1

In assay [10] the test system is S49. The experiment in a line: Reduction of deoxy-Thymidinetriphosphate pool after 4 hour incubation in S-49 cells(2 X 10e 5) at a concentration of 16.5 uM. The format is functional, Mus musculus. In short, it runs like this:
as §1

Assay [11] concerns Thymidylate synthase (Lactobacillus casei). The experiment in a line: Rate constant for the inactivation of DTMP synthetase in the presence of cofactor CH2-H4 folate.

`O=c1[nH]c(=O)n([C@H]2C[C@H](O)[C@@H](COP(=O)(O)O)O2)cc1Cl` had a pKi in assay [1] of 6.72.

`O=c1ccn([C@H]2C[C@H](O)[C@@H](COP(=O)(O)O)O2)c(=O)[nH]1` [DEOXYURIDINE MONOPHOSPHATE]: the pKi in [1] was 5.64.

For the compound `O=c1[nH]c(=O)n([C@H]2O[C@@H](CO)[C@H](O)[C@H]2F)cc1F`, the negative-log EC50 (pEC50) in assay [2] was 5.59; in assay [3], 5.42; in assay [6] it was 5.48; in assay [7], 3.40. Besides, the Decrease in assay [4] is 80%; in assay [5], under 20%; in [8], 90%; in [10] it was 40%. In [9], this compound had an Increase of 172%. The Rate constant in [11] came to 2.4 min⁻¹.

In assay [1], `O=c1[nH]c(=O)n([C@@H]2O[C@H](COP(=O)(O)O)[C@@H](O)[C@@H]2F)cc1F` gave a pKi of 5.48.
